From ChEMBL document CHEMBL1153266, “Synthesis and biological activity of anticoccidial agents: 2,3-diarylindoles” (Bioorg Med Chem Lett, 2009)
Calls of active or inactive are those of the source. The rule behind the calls is not given here.

Experiments:
Eimeria mitis [1] = test: Antiparasitic activity against Eimeria mitis at 50 ppm administered orally through feed after 7 days; format: functional
In short: (§1)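 Each compound was given orally in the feed, and its anticoccidial activity was ranked in a seven-day efficacy model. Each Eimeria species got its own quantitative measure.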

Eimeria tenella [2] = test: Antiparasitic activity against Eimeria tenella at 50 ppm administered orally through feed after 7 days; format: functional; in short: as §1
Eimeria maxima [3] = test: Antiparasitic activity against Eimeria maxima at 50 ppm administered orally through feed after 7 days; format: functional; in short: as §1
Eimeria acervulina [4] = test: Antiparasitic activity against Eimeria acervulina at 50 ppm administered orally through feed after 7 days; format: functional; in short: as §1
[5] = target: cGMP-dependent protein kinase (Eimeria tenella, UniProt Q8MMZ8); test: Inhibition of Eimeria tenella parasite-specific cGMP-dependent protein kinase
Eimeria tenella [6] = test: Antiparasitic activity against Eimeria tenella at 6 ppm administered orally through feed after 7 days; format: functional; in short: as §1
Eimeria mitis [7] = test: Antiparasitic activity against Eimeria mitis at 6 ppm administered orally through feed after 7 days; format: functional; in short: as §1
Eimeria acervulina [8] = test: Antiparasitic activity against Eimeria acervulina at 6 ppm administered orally through feed after 7 days; format: functional; in short: as §1
Eimeria maxima [9] = test: Antiparasitic activity against Eimeria maxima at 6 ppm administered orally through feed after 7 days; format: functional; in short: as §1

cGMP-dependent protein kinase, sequence (Q8MMZ8 whole entry): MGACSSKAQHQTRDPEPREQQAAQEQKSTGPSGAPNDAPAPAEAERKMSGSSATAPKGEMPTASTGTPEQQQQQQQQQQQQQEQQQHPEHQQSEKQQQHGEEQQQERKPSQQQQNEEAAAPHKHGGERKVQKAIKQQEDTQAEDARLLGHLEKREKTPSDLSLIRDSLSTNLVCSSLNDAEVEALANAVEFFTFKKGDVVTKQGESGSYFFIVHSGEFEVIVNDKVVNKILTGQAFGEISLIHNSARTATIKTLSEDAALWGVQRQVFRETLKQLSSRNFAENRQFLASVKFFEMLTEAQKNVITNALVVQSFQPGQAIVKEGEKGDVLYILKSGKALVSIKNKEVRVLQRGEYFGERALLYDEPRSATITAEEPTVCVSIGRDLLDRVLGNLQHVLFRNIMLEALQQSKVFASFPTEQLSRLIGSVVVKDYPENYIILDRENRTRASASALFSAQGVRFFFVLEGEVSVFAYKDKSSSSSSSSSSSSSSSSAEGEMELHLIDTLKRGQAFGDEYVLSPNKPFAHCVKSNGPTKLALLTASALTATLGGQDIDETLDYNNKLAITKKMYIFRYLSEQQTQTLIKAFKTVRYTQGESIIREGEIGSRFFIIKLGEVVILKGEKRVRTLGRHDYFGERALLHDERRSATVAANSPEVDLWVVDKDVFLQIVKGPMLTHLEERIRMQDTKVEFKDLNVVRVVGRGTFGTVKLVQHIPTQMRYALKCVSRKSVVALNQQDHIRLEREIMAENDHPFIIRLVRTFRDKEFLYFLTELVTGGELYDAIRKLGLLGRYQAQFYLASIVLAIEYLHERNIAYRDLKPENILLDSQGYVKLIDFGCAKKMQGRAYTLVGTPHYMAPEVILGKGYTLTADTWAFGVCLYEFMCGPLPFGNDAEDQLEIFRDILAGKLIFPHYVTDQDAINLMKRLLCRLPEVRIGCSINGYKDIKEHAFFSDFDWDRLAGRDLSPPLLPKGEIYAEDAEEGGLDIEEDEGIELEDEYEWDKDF

Row | SMILES | Activity (Eimeria mitis [1]) | Activity (Eimeria tenella [2]) [%] | Activity (Eimeria maxima [3]) [%] | Activity (Eimeria acervulina [4]) [%] | IC50 [5] [nM] | Activity (Eimeria tenella [6]) [%] | Activity (Eimeria mitis [7]) [%] | Activity (Eimeria acervulina [8]) [%] | Activity (Eimeria maxima [9]) [%]
1 | OCCN1CCC(c2ccc3c(-c4ccncc4)c(-c4ccc(F)cc4)[nH]c3c2)CC1 | 80% | 50 | <50 | 80 | 0.1 | – | – | – | –
2 | CN1CCC(c2ccc3c(-c4ccncn4)c(-c4ccc(F)cc4)[nH]c3c2)CC1 | 50% | <50 | <50 | 99 | 0.4 | – | – | – | –
3 | Nc1nccc(-c2c(-c3ccc(F)cc3)[nH]c3cc(C4CCN(CCO)CC4)ccc23)n1 | – | <50 | <50 | <50 | 0.3 | – | – | – | –
4 | CN1CC(c2ccc3c(-c4ccncc4)c(-c4ccc(F)cc4)[nH]c3c2)C1 | <50% | 50 | – | <50 | 0.62 | – | – | – | –
5 | Nc1nccc(-c2c(-c3ccc(F)cc3)[nH]c3cc(C4CCNCC4)ccc23)n1 | – | <50 | <50 | <50 | 0.21 | – | – | – | –
6 | CCN1CCC(c2ccc3c(-c4ccncc4)c(-c4ccc(F)cc4)[nH]c3c2)CC1 | 80% | 50 | 80 | <50 | 0.16 | – | – | – | –
7 | CN1CCC(c2ccc3c(-c4ccnc(N)n4)c(-c4ccc(F)cc4)[nH]c3c2)CC1 | – | 80 | <50 | <50 | 0.22 | – | – | – | –
8 | CN1CCN(c2ccc3c(-c4ccncc4)c(-c4ccc(F)cc4)[nH]c3c2)CC1 | <50% | <50 | – | <50 | – | – | – | – | –
9 | Fc1ccc(-c2[nH]c3cc(C4CCNCC4)ccc3c2-c2ccncn2)cc1 | <50% | <50 | <50 | <50 | 0.65 | – | – | – | –
10 | CN1CCC(c2ccc3c(-c4ccncc4)c(-c4ccc(F)cc4)[nH]c3c2)CC1 | 99% | 50 | 50 | 99 | 0.15 | – | – | – | –
11 | CN1CCN(Cc2ccc3c(-c4ccncc4)c(-c4ccc(F)cc4)[nH]c3c2)CC1 | <50% | 80 | – | <50 | 8.9 | – | – | – | –
12 | CN1CCC(Cc2ccc3c(-c4ccncc4)c(-c4ccc(F)cc4)[nH]c3c2)CC1 | 50% | <50 | – | <50 | 1.6 | – | – | – | –
13 | CN1CCN(C(=O)c2ccc3[nH]c(-c4ccc(F)cc4)c(-c4ccncc4)c3c2)CC1 | inactive | 80 | – | <50 | 12.7 | – | – | – | –
14 | CN1CCC(c2ccn3c(-c4ccnc(N)n4)c(-c4ccc(F)cc4)nc3c2)CC1 | – | – | – | – | – | 100 | 80 | 80 | 100
15 | Fc1ccc(-c2[nH]c3cc(C4CCNCC4)ccc3c2-c2ccncc2)cc1 | <50% | <50 | <50 | <50 | 0.15 | – | – | – | –
16 | Fc1ccc(-c2[nH]c3cc(N4CCOCC4)ccc3c2-c2ccncc2)cc1 | <50% | 50 | – | <50 | 9.2 | – | – | – | –
17 | OCCN1CCC(c2ccc3c(-c4ccncn4)c(-c4ccc(F)cc4)[nH]c3c2)CC1 | 100% | 99 | <50 | 50 | 0.8 | – | – | – | –
